4 compounds from ChEMBL document CHEMBL4406880, “Design, synthesis, and bioactivity of dihydropyrimidine derivatives as kinesin spindle protein inhibitors” (Bioorg Med Chem, 2019) can be followed below.

Data set [1] concerns MCF7. Kind of data set: Antiproliferative activity against human MCF7 cells assessed as growth percentage incubated for 72 hrs by XTT assay. In kind it is functional, cell-based. The settings on record: MCF7, 72 h.
Data set [2] deals with HeLa. The data set is described as follows: Antiproliferative activity against human HeLa cells assessed as growth percentage incubated for 72 hrs by XTT assay. In kind it is functional, cell-based. Background: Tetrazolium assays rely on reduction of a dye to a coloured formazan, in cell work by metabolically active cells.
Data set [3] concerns SNB-75. Kind of data set: Induction of apoptosis in human SNB75 cells assessed as early apoptotic cells at 2 uM incubated for 24 hrs by annexin V FITC and propidium iodide based flow cytometry (reference value: 0.82 %). In kind it is functional. A general note: A flow cytometer gives signals particle by particle.
Data set [4] relates to SNB-75. Kind of data set: Cell cycle arrest in human SNB75 cells assessed as accumulation in G0/G1 phase at 2 uM incubated for 24 hrs by propidium iodide based flow cytometry (reference value: 55.62 %). In kind it is functional. The gist of the method:
(§1)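 SNB-75 cells were exposed to 2 µM for 24 h at 37 °C, 5% CO2, then washed with PBS and fixed in 70% ethanol on ice for 15 min. They were stained 1 h at room temperature with 50 µg/mL propidium iodide, 0.1 mg/mL RNase A and 0.05% Triton X-100. DNA content was read by flow cytometry to give the % of cells in pre-G1, G0/G1, S and G2/M.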

Data set [5] relates to MDA-MB-435. Kind of data set: Induction of apoptosis in human MDA-MB-435 cells assessed as active caspase 3 level incubated for 2 hrs by ELISA (reference value: 1). In kind it is functional. The gist of the method:
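Active caspase-3 was measured by human sandwich ELISA. Samples were incubated on the plate for 2 h at room temperature. This was followed by 1 h with detection antibody, 30 min with anti-rabbit IgG-HRP, and 30 min with chromogen, with all steps at room temperature. Absorbance was read at 450 nm, and levels were read from a standard curve.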
On the technique in general: An ELISA detects its analyte on a solid surface through an enzyme-linked reagent.

Data set [6] relates to SNB-75. Kind of data set: Induction of apoptosis in human SNB75 cells assessed as necrosis at 2 uM incubated for 24 hrs by annexin V FITC and propidium iodide based flow cytometry (reference value: 0.44 %). In kind it is functional.
For data set [7], the system named is MDA-MB-435. The data set is described as follows: Induction of apoptosis in human MDA-MB-435 cells assessed as active caspase 9 level incubated for 2 hrs by ELISA (reference value: 1). The format is functional. The procedure, abridged: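 Caspase-9 was measured by human ELISA on cell lysates, with samples in duplicate. Samples were incubated with detection antibody for 2 h at room temperature. This was followed by 1 h with anti-rabbit IgG-HRP and 10 min with TMB substrate. After a stop solution, absorbance was read at 450 nm.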

Data set [8] has as its system SNB-75. Kind of data set: Cell cycle arrest in human SNB75 cells assessed as accumulation in G2/M phase at 2 uM incubated for 24 hrs by propidium iodide based flow cytometry (reference value: 10.46 %). In kind it is functional. The procedure, abridged:
as §1

For data set [9], the system named is SNB-75. Kind of data set: Cell cycle arrest in human SNB75 cells assessed as accumulation in S phase at 2 uM incubated for 24 hrs by propidium iodide based flow cytometry (reference value: 33.92 %). The format is functional. The procedure, abridged: as §1
In data set [10] the test system is SNB-75. Kind of data set: Induction of apoptosis in human SNB75 cells assessed as late apoptotic cells at 2 uM incubated for 24 hrs by annexin V FITC and propidium iodide based flow cytometry (reference value: 0.59 %). In kind it is functional.
Data set [11] concerns SNB-75. Kind of data set: Cell cycle arrest in human SNB75 cells assessed as accumulation in preG1 phase at 2 uM incubated for 24 hrs by propidium iodide based flow cytometry (reference value: 1.85 %). In kind it is functional. The procedure, abridged: as §1
Data set [12] in a line: Inhibition of kinesin (unknown origin) assessed as reduction in ATPase activity using microtubule as substrate measured for 5 to mins. Details: species or system Homo sapiens.
In data set [13] the target is Kinesin-like protein KIF11 (Homo sapiens, UniProt P52732). The data set is described as follows: Inhibition of recombinant human His-tagged Eg5 (1 to 368 residues) assessed as reduction in ATPase activity by […] based assay.
Kinesin-like protein KIF11, sequence (P52732 whole entry, the tested form may be a part): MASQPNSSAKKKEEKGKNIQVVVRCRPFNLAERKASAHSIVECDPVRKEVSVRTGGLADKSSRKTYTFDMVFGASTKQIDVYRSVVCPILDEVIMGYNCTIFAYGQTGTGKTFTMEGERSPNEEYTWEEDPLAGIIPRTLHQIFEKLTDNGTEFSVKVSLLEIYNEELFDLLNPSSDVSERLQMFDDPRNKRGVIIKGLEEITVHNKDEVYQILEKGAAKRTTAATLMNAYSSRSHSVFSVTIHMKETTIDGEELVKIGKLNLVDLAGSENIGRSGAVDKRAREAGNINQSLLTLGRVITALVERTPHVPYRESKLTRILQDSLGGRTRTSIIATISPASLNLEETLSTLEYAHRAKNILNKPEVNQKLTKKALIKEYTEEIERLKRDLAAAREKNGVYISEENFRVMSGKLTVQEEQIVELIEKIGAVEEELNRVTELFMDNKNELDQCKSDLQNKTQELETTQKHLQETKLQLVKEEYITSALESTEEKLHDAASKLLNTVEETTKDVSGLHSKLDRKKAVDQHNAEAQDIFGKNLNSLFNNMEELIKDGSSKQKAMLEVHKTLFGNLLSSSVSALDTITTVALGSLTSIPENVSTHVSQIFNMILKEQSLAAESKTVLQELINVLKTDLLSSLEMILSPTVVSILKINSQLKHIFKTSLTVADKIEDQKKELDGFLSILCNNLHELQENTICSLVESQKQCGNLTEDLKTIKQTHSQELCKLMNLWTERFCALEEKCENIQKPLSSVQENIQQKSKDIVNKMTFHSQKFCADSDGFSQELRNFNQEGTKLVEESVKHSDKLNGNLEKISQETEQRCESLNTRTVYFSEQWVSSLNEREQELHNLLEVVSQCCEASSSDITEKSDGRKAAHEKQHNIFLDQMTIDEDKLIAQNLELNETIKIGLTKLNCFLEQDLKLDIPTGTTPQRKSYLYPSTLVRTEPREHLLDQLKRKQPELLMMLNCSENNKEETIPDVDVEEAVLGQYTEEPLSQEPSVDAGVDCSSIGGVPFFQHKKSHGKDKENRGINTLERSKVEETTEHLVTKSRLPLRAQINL
Data set [14] in a line: Growth inhibition of human HEK293 cells assessed as cell viability at 1.56 ug incubated for 48 hrs by MTT assay relative to control. In kind it is cell-based. The settings on record: read-out: Activity.
The nature of data set [15]: Growth inhibition of human HEK293 cells assessed as cell viability at 0.39 ug incubated for 48 hrs by MTT assay relative to control. The format is cell-based. The following applies: read-out: Activity.
Data set [16] is described as follows: Growth inhibition of human HEK293 cells assessed as cell viability at 100 ug incubated for 48 hrs by MTT assay relative to control. In kind it is cell-based. The following applies: read-out: Activity.
Data set [17] can be described thus: Growth inhibition of human HEK293 cells assessed as cell viability at 25 ug incubated for 48 hrs by MTT assay relative to control. In kind it is cell-based. The settings on record: read-out: Activity.
A short description of data set [18]: Growth inhibition of human HEK293 cells assessed as cell viability at 6.25 ug incubated for 48 hrs by MTT assay relative to control. The following applies: read-out: Activity. The format is cell-based.

As a reminder, the IC50 is the concentration needed to halve the response being measured. With `CC1=C(C(=O)OCc2ccccc2)C(c2ccco2)NC(=O)N1` (centres undefined), the 50% inhibitory concentration (IC50) in [1] worked out at 55 µM; in [2], 40 µM.

For the compound `CCOC(=O)C1=C(C)NC(=S)NC1c1cccc(O)c1` (centres undefined) [MONASTROL], the Activity in data set [3] is listed as 4.72%; in data set [4] it was 29.56%; in data set [6], 2.32%; in data set [8], 41.26%; in data set [9] it was 29.18%; in data set [10], 15.54%. The Activity in data set [11] stood at 22.58%. The “fold change (FC)” value was 6.9 in data set [5] and 11.92 in data set [7]. The IC50 in [12] and in [13] was 20 µM throughout.

In the case of `CC1=C(C(=O)c2ccccc2)C(c2cccc(O)c2)NC(=S)N1C` (centres undefined), in data set [12], the IC50 amounted to 0.1 µM.

With `COc1cccc2c1C(=O)c1c(O)c3c(c(O)c1C2=O)C[C@@](O)(C(=O)CO)C[C@@H]3O[C@H]1C[C@H](N)[C@H](O)[C@H](C)O1` [DOXORUBICIN], the viability at 48 h, 1.56 ug in [14] is 64.7%. Further, the viability at 48 h, 0.39 ug in data set [15] is 75.1%. Further, the viability at 48 h, 100 ug in [16] was found to be 33.8%. Besides, the viability at 48 h, 25 ug in [17] was found to be 43.6%. The viability at 48 h, 6.25 ug in data set [18] is 55.2%.
